A short description of series [1]: AUC(infinity) in C57BL/6N mouse at 0.05 mg/kg, po administered via gavage by LC-MS/MS analysis. On the set-up: time infinity, dose 0.05 mg/kg, route oral. The note with it: plasma. In kind it is ADME, organism-based. A digest of the protocol: (§1)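 Male C57BL/6N mice were dosed by oral gavage at 10 mL/kg with a fine suspension in 10% hydroxypropyl-β-cyclodextrin in 50 mM phosphate buffer, pH 7. Plasma was taken at non-serial time points (n=3 per time point), extracted with 0.1% formic acid in acetonitrile containing diclofenac as internal standard, and quantified by UPLC-MS/MS. Composite non-compartmental parameters came from mean concentrations; AUClast by linear trapezoid, kel from at least three terminal points.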

The nature of series [2]: Oral bioavailability in C57BL/6N mouse at 0.05 mg/kg administered via gavage by LC-MS/MS analysis. Format: ADME, organism-based. The conditions noted are these: in vivo. A digest of the protocol: (§2)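 Male C57BL/6N mice dosed by oral gavage (10 mL/kg) as fine suspensions in 10% hydroxypropyl-β-cyclodextrin in 50 mM phosphate buffer pH 7; dose formulations verified by LC-MS/MS. Plasma analysed by LC-MS/MS; composite non-compartmental parameters from mean concentrations (n=3 per time point), C0 set to zero. %F = dose-normalised po AUCinf over dose-normalised iv AUCinf, only within linear range.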

Series [3] can be described thus: Half life in C57BL/6N mouse at 0.05 mg/kg, po administered via gavage by LC-MS/MS analysis. Format: ADME, organism-based. On the set-up: dose 0.05 mg/kg, route oral. The note with it: in vivo. In outline: as §1
A short description of series [4]: Metabolic stability in mouse liver microsomes assessed as intrinsic clearance at 5 uM after 5 to 40 mins by LC-MS/MS analysis. In kind it is ADME. The conditions noted are these: read-out: CLH. In general terms: Microsomes from liver hold many membrane-bound enzymes, among them those of drug oxidation.
Series [5] in a line: Plasma protein binding in rat at 5 and 20 uM for 6 hrs by LC-MS/MS analysis. Format: ADME, cell-free. The note with it: read-out: PPB. A digest of the protocol: (§3)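 Equilibrium dialysis: plasma fortified in triplicate (5 and 20 µM rat and mouse; 10 µM human) on donor side, PBS on receiver side; 37°C, 200 rpm, 6 h; both sides by LC-MS/MS.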
A short description of series [6]: Plasma protein binding in human at 10 uM for 6 hrs by LC-MS/MS analysis. In kind it is ADME, cell-free. The conditions noted are these: read-out: PPB. In outline: as §3
Series [7] deals with Kynurenine 3-monooxygenase (Mus musculus, UniProt Q91WN4). Briefly: Inhibition of C57BL/6J mouse KMO assessed as 3-hydroxykynurenine formation preincubated for 5 mins using 100 uM kynurenine as substrate by LC-MS/MS analysis in presence of 3 mg/ml plasma protein. In outline:
(§4)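 Liver mitochondrial KMO (mouse C57 BL/6J or human), 0.3 mg protein/mL in 100 mM potassium phosphate pH 7.4, 200 µM NADPH, NADPH-regenerating system, plus 3 mg/mL plasma protein. Compound pre-incubated 5 min at 25°C; 100 µM kynurenine started reaction for 40 min (mouse) or 60 min (human); TCA stop; 3-hydroxykynurenine by LC-MS/MS. IC50 from 8-point 3-fold series, triplicates, n≥2.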

Series [8] has as its target Kynurenine 3-monooxygenase (Homo sapiens, UniProt O15229). The series is described as follows: Inhibition of human KMO assessed as 3-hydroxykynurenine formation preincubated for 5 mins using 100 uM kynurenine as substrate by LC-MS/MS analysis in presence of 3 mg/ml plasma protein. In outline:
as §4

The nature of series [9]: Cmax in R6/2 mouse at 7.5 mg/kg/day, po. Format: ADME, organism-based. On the set-up: dose 7.5 mg/kg/day, route oral. The conditions noted are these: in vivo.
Series [10] can be described thus: Cmax in mouse at 25 mg/kg/day, po. In kind it is ADME, organism-based. On the set-up: dose 25 mg/kg/day, route oral. The note with it: in vivo.
Series [11] concerns Mus musculus. Briefly: Dose normalised AUC in C57BL/6N mouse at 5 mg/kg, iv administered as single dose by LC-MS/MS analysis. Format: ADME, organism-based. On the set-up: dose 5 mg/kg, route intravenous. The conditions noted are these: in vivo. In outline:
(§5)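 Single intravenous bolus of 5 mg/kg to male C57BL/6N mice, given as a filtered 1 mg/mL solution in DMSO:PEG400:water 10:50:40 (v/v). Plasma was extracted in acidified acetonitrile with diclofenac as internal standard and analysed by UPLC-MS/MS. Non-compartmental analysis used mean concentrations (n=3 per time point), with C0 back-extrapolated from the first two samples. AUCinf = AUClast + Ct/kel.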

Series [12] is described as follows: Half life in C57BL/6N mouse at 5 mg/kg, iv administered as single dose by LC-MS/MS analysis. The note with it: in vivo. The arrangement: dose 5 mg/kg, route intravenous. In kind it is ADME, organism-based. A digest of the protocol: as §5
A short description of series [13]: Oral bioavailability in C57BL/6N mouse treated with JM6 (containing <0.4% Ro-61-8048) at 9 mg/kg and Ro-61-8048 at 1 mg/kg drugs administered via gavage by LC-MS/MS analysis. In kind it is ADME, organism-based. The note with it: in vivo. A digest of the protocol:
as §2

Series [14] deals with Mus musculus. The series is described as follows: Cmax in C57BL/6N mouse at 10 mg/kg, po administered via gavage containing <0.4% Ro-61-8048 by LC-MS/MS analysis. In kind it is ADME, organism-based. The arrangement: dose 10 mg/kg, route oral. The note with it: in vivo. A digest of the protocol:
as §1

Series [15] has as its system Mus musculus. Briefly: Half life in C57BL/6N mouse at 10 mg/kg, po administered via gavage containing <0.4% Ro-61-8048 by LC-MS/MS analysis. In kind it is ADME, organism-based. On the set-up: dose 10 mg/kg, route oral. The note with it: in vivo. A digest of the protocol: as §1
Series [16] concerns Mus musculus. The series is described as follows: Dose normalised AUC in C57BL/6N mouse at 5 mg/kg, iv administered as single dose containing <0.4% Ro-61-8048 by LC-MS/MS analysis. Format: ADME, organism-based. The arrangement: dose 5 mg/kg, route intravenous. The conditions noted are these: in vivo. A digest of the protocol: as §5
Series [17] can be described thus: Plasma clearance in C57BL/6N mouse at 5 mg/kg, iv administered as single dose containing <0.4% Ro-61-8048 by LC-MS/MS analysis. In kind it is ADME, organism-based. The arrangement: dose 5 mg/kg, route intravenous. A digest of the protocol: (§6)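 Male C57BL/6N mice given 5 mg/kg iv bolus (1 mg/mL, DMSO:PEG400:water 10:50:40, filtered); dosed material carried Ro-61-8048 as impurity, which was also quantified in plasma. LC-MS/MS after acetonitrile/formic acid extraction; composite non-compartmental analysis of mean concentrations (n=3 per time point), C0 back-extrapolated, kel from ≥3 terminal points.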

A short description of series [18]: Volume of distribution at steady state in C57BL/6N mouse at 5 mg/kg, iv administered as single dose containing <0.4% Ro-61-8048 by LC-MS/MS analysis. In kind it is ADME, organism-based. The arrangement: dose 5 mg/kg, route intravenous. The note with it: in vivo, read-out: Vdss. In outline:
as §6

Series [19] concerns Mus musculus. The series is described as follows: Dose normalised AUC in C57BL/6N mouse at 10 mg/kg, po administered via gavage containing <0.4% Ro-61-8048 by LC-MS/MS analysis. The conditions noted are these: in vivo. Format: ADME, organism-based. The arrangement: dose 10 mg/kg, route oral. In outline: as §1

Where only a bound is given, the exact number is not on record here.

As a reminder, the AUC(0-inf) is total exposure, with the tail of the curve extrapolated. Read a high AUC(0-inf) as more exposure. Usually bioavailability stands for dose-corrected exposure relative to a reference, in per cent. The low end stands for little systemic uptake, the high end for much systemic uptake. What is called half-life is how long it takes for the measured level to halve. Low readings indicate fast loss, high ones slow loss. The term IC50 denotes the midpoint of a concentration-inhibition curve. By Cmax is commonly meant the maximum level reached in the sampled fluid or tissue. What is called clearance is the volume of plasma or blood freed of the substance per unit of time. Lower therefore signals a low capacity for elimination.

Kynurenine 3-monooxygenase (Homo sapiens, UniProt O15229), sequence (O15229 whole entry): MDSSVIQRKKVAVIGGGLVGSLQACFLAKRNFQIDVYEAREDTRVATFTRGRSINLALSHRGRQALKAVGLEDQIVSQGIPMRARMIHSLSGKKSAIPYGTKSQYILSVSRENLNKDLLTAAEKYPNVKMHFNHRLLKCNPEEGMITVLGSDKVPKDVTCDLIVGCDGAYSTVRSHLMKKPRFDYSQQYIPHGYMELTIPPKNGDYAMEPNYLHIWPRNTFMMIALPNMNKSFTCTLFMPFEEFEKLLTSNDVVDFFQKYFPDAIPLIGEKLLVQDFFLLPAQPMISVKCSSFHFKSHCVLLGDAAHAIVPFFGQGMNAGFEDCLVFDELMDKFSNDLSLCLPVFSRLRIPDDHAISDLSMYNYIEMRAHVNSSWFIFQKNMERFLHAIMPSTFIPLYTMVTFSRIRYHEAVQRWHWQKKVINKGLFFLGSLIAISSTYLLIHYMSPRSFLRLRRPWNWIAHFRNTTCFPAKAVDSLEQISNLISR
Kynurenine 3-monooxygenase (Mus musculus, UniProt Q91WN4), sequence (Q91WN4 whole entry): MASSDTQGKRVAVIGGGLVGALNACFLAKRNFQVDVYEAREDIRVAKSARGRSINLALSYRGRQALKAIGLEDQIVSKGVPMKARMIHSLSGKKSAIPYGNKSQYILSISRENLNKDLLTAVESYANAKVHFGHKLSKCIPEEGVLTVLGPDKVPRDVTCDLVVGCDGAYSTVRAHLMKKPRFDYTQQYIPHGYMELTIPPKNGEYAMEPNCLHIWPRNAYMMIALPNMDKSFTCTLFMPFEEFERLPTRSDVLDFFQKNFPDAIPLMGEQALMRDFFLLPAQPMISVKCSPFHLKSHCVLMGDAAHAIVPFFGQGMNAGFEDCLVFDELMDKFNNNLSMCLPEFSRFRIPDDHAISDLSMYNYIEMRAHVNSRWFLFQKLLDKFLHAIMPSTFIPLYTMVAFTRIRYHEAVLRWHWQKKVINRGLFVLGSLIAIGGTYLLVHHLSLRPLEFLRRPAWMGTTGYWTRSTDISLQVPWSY

`COc1ccc(S(=O)(=O)Nc2nc(-c3cccc([N+](=O)[O-])c3)cs2)cc1OC` came in with an AUC(0-inf) in series [1] of 4.5 µM·h. The bioavailability in series [2] worked out at 70%. Further, the half-life in series [3] is 5.2 h; in series [12] it was 6.5 h. For the same compound, in series [4], the microsomal CLint at 5 µM was under 29 µL/min/mg. Further, the fraction unbound at 6 h in [5] was under 0.01. In series [6], the fraction unbound at 6 h, 10 µM is under 0.01. Also, the IC50 in [7] was at least 12 µM; in [8], over 30 µM. Moreover, the Cmax in series [9] and in series [10] was 280 nM each time. Further, the AUC/dose with Mus musculus [11] was found to be 130000 nM·kg·h/mg.
For the compound `COc1ccc(S(=O)(=O)Nc2nc(-c3cccc([N+](=O)[O-])c3)c(CN3CCCCC3)s2)cc1OC`, the bioavailability in series [13] was determined as 7.8%. Moreover, in the series on Mus musculus [14], the highest level (Cmax) was 100 nM. For the same compound, the t1/2 in the series with Mus musculus [15] worked out at 1.1 h. Moreover, the AUC/dose is 1000 nM·kg·h/mg in the series on Mus musculus [16] and 110 nM·kg·h/mg in the series with Mus musculus [19]. In series [17], this compound had a clearance of 31.7 mL/min/kg. The Vd in series [18] was 0.37 L/kg.

Source of the values: ChEMBL document CHEMBL3526063, “Metabolism and pharmacokinetics of JM6 in mice: JM6 is not a prodrug for Ro-61-8048” (Drug Metab Dispos, 2012).
